According to ChEMBL document CHEMBL2021898, “Prenylated acylphloroglucinols, chipericumins A-D, from Hypericum chinense” (J Nat Prod, 2012):

Key:
Candida albicans = test: Antimicrobial activity against Candida albicans by broth micro-dilution method; type: functional, organism-based
Aspergillus niger = test: Antimicrobial activity against Aspergillus niger by broth micro-dilution method; type: functional, organism-based
Micrococcus luteus = test: Antimicrobial activity against Micrococcus luteus by broth micro-dilution method; type: functional
KB = test: Cytotoxicity against human KB cells incubated for 48 hrs at 37 degC; type: functional, cell-based
Method in brief: (§1)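 Human epidermoid carcinoma KB and murine leukemia L1210 cells were cultured with test compounds at various concentrations, dissolved in 1% DMSO, in 100 μL medium at 37 °C for 48 h. IC50 was taken from a plot of log concentration against growth rate of treated cells. Paclitaxel was the positive control.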

Escherichia coli = test: Antimicrobial activity against Escherichia coli by broth micro-dilution method; type: functional
L1210 = test: Cytotoxicity against mouse L1210 cells incubated for 48 hrs at 37 degC; type: functional, cell-based; conditions: L1210, 48 h; method in brief: as §1
[1] = system: Trichophyton mentagrophytes; test: Antimicrobial activity against Trichophyton mentagrophytes by broth micro-dilution method; type: functional, organism-based
Staphylococcus aureus = test: Antimicrobial activity against Staphylococcus aureus by broth micro-dilution method; type: functional
Bacillus subtilis = test: Antimicrobial activity against Bacillus subtilis by broth micro-dilution method; type: functional
Cryptococcus neoformans = test: Antimicrobial activity against Cryptococcus neoformans by broth micro-dilution method; type: functional, organism-based

Row | IC50 (Candida albicans) | IC50 (Aspergillus niger) | MIC (Micrococcus luteus) | MIC (Escherichia coli) | IC50 [1] | MIC (Staphylococcus aureus) | MIC (Bacillus subtilis) | IC50 (Cryptococcus neoformans) | SMILES | IC50 (KB) | IC50 (L1210)
1 | > 32 µg/mL | > 32 µg/mL | > 32 µg/mL | > 32 µg/mL | > 32 µg/mL | > 32 µg/mL | > 32 µg/mL | > 32 µg/mL | CC(C)C(=O)C1=C2O[C@H](C(C)(C)O)C[C@]2(C)C(=O)[C@]2(C[C@H]3[C@@H](CC[C@@]3(C)O)[C@](C)(O)C2)C1=O (relative stereo) | > 10 µg/mL | > 10 µg/mL
2 | > 32 µg/mL | > 32 µg/mL | > 32 µg/mL | > 32 µg/mL | > 32 µg/mL | > 32 µg/mL | > 32 µg/mL | > 32 µg/mL | CCC(C)C(=O)C1=C2O[C@H](C(C)(C)O)C[C@]2(C)C(=O)[C@]2(C[C@H]3[C@@H](CC[C@@]3(C)O)[C@](C)(O)C2)C1=O (some centres not stated) [CHIPERICUMIN B] | > 10 µg/mL | > 10 µg/mL
3 | > 32 µg/mL | > 32 µg/mL | > 32 µg/mL | > 32 µg/mL | > 32 µg/mL | > 32 µg/mL | > 32 µg/mL | > 32 µg/mL | CC(C)=CC[C@]1(C)C(=O)[C@@]2(C[C@H]3[C@@H](CC[C@@]3(C)O)[C@](C)(O)C2)C(=O)C(C(=O)C(C)C)=C1O (relative stereo) | > 10 µg/mL | > 10 µg/mL
4 |  |  |  |  |  |  |  |  | CC(=O)O[C@H]1C(=O)[C@@]2(C)[C@H]([C@H](OC(=O)c3ccccc3)[C@]3(O)C[C@H](OC(=O)[C@H](O)[C@@H](NC(=O)c4ccccc4)c4ccccc4)C(C)=C1C3(C)C)[C@]1(OC(C)=O)CO[C@@H]1C[C@@H]2O [PACLITAXEL] | 4.5 nM | 120 nM
5 | > 32 µg/mL | > 32 µg/mL | > 32 µg/mL | > 32 µg/mL | > 32 µg/mL | > 32 µg/mL | > 32 µg/mL | > 32 µg/mL | CCC(C)C(=O)C1=C(O)[C@@](C)(CC=C(C)C)C(=O)[C@@]2(C[C@H]3[C@@H](CC[C@@]3(C)O)[C@](C)(O)C2)C1=O (relative stereo) | > 10 µg/mL | > 10 µg/mL
